Results on nine molecules are retold here after ChEMBL document CHEMBL2331285, “Optimization of 3,5-dimethylisoxazole derivatives as potent bromodomain ligands” (J Med Chem, 2013).

Test [1] has as its system NCI-H1975. The experiment in a line: Cytotoxicity against human NCI-H1975 cells after 10 to 14 days by crystal violet staining based clonogenic survival assay. The test is classed as functional, cell-based.
A further test relates to HeLa. In words: Cytotoxicity against human HeLa cells after 24 hrs by WST-1 assay. The test is classed as functional, cell-based. On the technique in general: Formazan colour is commonly taken as a measure of viable cells.
Another test has as its system U2OS. In words: Cytotoxicity against human U2OS cells after 24 hrs by WST-1 assay. Format: functional, cell-based.
Test [2] concerns NCI-H1975. In words: Cytotoxicity against human NCI-H1975 cells after 72 hrs by MTS assay. The test is classed as functional, cell-based. The following applies: NCI-H1975, 72 h.
The next test concerns A549. In words: Cytotoxicity against human A549 cells after 72 hrs by MTS assay. Format: functional, cell-based. To be noted: A549, 72 h.
The target of a further test is CREB-binding protein (Homo sapiens, UniProt Q92793). The experiment in a line: Binding affinity to CREBBP bromodomain (unknown origin) using H3K56Ac peptide by amplified luminescent proximity homogeneous assay.
CREB-binding protein, sequence (Q92793 whole entry): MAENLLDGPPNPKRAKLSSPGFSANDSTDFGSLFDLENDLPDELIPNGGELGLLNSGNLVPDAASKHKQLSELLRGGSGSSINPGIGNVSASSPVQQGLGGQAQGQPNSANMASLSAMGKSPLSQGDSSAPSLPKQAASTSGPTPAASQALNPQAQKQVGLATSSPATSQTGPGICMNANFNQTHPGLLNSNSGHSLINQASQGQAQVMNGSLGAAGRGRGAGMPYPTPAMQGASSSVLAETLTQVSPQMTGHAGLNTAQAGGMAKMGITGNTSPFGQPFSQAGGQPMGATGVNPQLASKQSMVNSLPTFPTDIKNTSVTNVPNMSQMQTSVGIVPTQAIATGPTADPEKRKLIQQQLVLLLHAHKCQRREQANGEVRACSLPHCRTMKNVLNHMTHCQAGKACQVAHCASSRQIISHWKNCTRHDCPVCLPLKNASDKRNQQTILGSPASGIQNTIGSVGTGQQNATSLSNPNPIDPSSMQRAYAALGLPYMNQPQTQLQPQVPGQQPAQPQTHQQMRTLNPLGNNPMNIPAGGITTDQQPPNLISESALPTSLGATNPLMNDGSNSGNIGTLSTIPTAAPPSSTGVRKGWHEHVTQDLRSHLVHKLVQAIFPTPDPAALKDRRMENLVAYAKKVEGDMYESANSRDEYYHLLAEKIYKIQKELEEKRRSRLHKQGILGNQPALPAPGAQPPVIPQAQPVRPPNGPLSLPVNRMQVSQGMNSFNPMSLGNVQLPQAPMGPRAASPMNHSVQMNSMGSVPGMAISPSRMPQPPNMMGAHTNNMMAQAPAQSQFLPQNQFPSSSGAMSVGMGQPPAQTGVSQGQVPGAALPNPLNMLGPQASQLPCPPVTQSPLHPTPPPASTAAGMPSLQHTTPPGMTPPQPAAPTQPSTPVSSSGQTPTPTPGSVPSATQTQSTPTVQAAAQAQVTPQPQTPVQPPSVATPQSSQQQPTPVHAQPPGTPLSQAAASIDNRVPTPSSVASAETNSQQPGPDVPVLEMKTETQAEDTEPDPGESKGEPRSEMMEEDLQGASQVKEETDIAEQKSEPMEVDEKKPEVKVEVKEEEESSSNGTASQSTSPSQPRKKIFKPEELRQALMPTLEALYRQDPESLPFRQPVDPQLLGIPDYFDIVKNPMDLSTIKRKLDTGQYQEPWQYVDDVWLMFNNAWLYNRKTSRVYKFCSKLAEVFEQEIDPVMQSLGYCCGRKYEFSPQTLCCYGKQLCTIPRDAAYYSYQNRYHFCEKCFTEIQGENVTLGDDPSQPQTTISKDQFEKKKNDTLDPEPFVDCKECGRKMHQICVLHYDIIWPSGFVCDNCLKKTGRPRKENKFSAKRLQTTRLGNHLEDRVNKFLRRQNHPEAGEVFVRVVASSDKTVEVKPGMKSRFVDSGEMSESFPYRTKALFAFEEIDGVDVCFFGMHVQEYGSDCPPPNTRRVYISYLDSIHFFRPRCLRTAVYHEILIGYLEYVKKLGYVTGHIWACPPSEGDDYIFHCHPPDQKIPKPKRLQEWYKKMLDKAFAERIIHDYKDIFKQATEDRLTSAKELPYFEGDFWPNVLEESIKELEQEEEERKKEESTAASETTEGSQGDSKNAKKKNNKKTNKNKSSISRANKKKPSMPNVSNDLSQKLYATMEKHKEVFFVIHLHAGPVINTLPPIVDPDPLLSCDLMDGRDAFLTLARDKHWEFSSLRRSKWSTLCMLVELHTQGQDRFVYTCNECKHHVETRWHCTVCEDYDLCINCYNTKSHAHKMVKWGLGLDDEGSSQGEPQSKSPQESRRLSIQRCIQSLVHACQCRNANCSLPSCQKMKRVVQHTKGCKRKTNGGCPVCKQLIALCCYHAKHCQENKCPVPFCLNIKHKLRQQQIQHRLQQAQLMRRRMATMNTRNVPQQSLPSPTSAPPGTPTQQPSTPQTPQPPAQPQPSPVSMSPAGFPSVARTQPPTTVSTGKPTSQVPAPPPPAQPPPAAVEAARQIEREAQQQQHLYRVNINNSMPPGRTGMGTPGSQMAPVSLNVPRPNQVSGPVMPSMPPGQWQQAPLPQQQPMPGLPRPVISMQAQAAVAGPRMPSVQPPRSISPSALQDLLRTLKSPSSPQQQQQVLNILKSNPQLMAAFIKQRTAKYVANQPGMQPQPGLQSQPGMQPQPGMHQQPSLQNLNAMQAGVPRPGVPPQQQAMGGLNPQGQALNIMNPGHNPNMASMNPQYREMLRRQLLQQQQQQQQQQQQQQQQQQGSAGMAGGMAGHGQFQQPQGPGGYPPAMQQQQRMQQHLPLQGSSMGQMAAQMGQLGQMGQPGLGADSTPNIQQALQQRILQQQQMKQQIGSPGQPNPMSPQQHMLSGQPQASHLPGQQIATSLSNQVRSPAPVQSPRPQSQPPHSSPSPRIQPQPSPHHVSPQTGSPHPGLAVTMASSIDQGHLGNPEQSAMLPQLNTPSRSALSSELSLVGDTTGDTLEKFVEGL
Test [3] addresses Bromodomain-containing protein 4 (Homo sapiens, UniProt O60885). The experiment in a line: Binding affinity to human BRD4 bromodomain 1 using H4Ac4 peptide by amplified luminescent proximity homogeneous assay.
The subject of a further test is MV4-11. The experiment in a line: Cytotoxicity against human MV4-11 cells after 72 hrs by MTS assay. The test is classed as functional, cell-based. To be noted: MV4-11, 72 h.
The species entered for the next test is Homo sapiens. In words: Selectivity ratio of IC50 for CREBBP bromodomain to IC50 for human BRD4 bromodomain 1 (unknown origin). Put shortly: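 IC50 ratio, both values from AlphaScreen peptide displacement (protein and peptide 50 nM each, duplicates, sigmoidal fit). BRD4(1) used biotinylated tetra-acetylated H4 peptide (SGRGK(Ac)GGK(Ac)GLGK(Ac)GGAK(Ac)RHRK-biotin); CREBBP used biotinylated H3K56Ac peptide.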

Activity calls are given as the source filed them. The rule behind the calls is not given here.

The term IC50 denotes the concentration needed to halve the response being measured. Higher therefore signals weaker potency in that assay. As to `Cc1noc(C)c1-c1cc(O)cc(C(O)c2ccccc2)c1` (racemic), the result in the test on NCI-H1975 [1] was Active. Also, the half-maximal inhibitory concentration (IC50) is above 100000 nM in the test on HeLa, above 100000 nM with U2OS, above 10000 nM with NCI-H1975 [2] and above 10000 nM in the test with A549.
Take `CC(=O)Oc1cc(-c2c(C)noc2C)cc(C(O)c2ccccc2)c1` (racemic): the outcome with NCI-H1975 [1] was Active. Further, the concentration for half-maximal inhibition (IC50) in the test with HeLa was above 100000 nM; in the test with U2OS, above 100000 nM; in the test with NCI-H1975 [2], above 10000 nM; in the test with A549, above 10000 nM; on CREB-binding protein, 2480 nM.
Regarding `Cc1noc(C)c1-c1cc(OCCO)cc(C(O)c2ccccc2)c1` (stereo not given), the 50% inhibitory concentration (IC50) on CREB-binding protein worked out at 2810 nM; in test [3], 1170 nM.
Take `Cc1sc2c(c1C)C(c1ccc(Cl)cc1)=N[C@@H](CC(=O)OC(C)(C)C)c1nnc(C)n1-2`: the values for the IC50 with HeLa, with U2OS and with MV4-11 were above 100000 nM, above 100000 nM and 242 nM, respectively.
With `CCOc1cc(-c2c(C)noc2C)cc(C(O)c2ccccc2)c1` (stereo not given), the Ratio IC50 in the test listed under Homo sapiens stood at 6. The IC50 on CREB-binding protein was determined as 4100 nM; in [3], 640 nM.
Turning to `CCOc1cc(-c2c(C)noc2C)cc(C(C)O)c1` (stereo not given), in the test filed under Homo sapiens, the Ratio IC50 was 6.
`Cc1noc(C)c1-c1cc(O)cc(C(=O)c2ccccc2)c1` displayed a 50% inhibitory concentration (IC50) in test [3] of 544 nM.
With `COCCOc1cc(-c2c(C)noc2C)cc(C(O)c2ccccc2)c1` (stereo not given), the IC50 worked out at 2070 nM on CREB-binding protein and 1380 nM in [3].
Taken in the same sequence, the figures for `COc1cc(-c2c(C)noc2C)cc(C(O)c2ccccc2)c1` (stereo not given) were 3960 nM and 1360 nM.
